Results taken from publication PMC2164977 (The Journal of Cell Biology, 1999).
Non-standard residues stand in square brackets, D forms with d. Residues, ends and D or L forms follow the SMILES beside them. *: point of attachment. Sta = CC(C)C[C@H](N)[C@@H](O)CC(=O)O; Isovaleryl = CC(C)CC(=O)*

Columns and labels:
[1] = tested on: degradation activity of chloroplast extract (ATP-dependent, soluble metallopeptidase activity); assay: Degradation assay with chloroplast extract; format: biochemical; settings: for effect on subfragment degradation in chloroplast extract: 30 min incubation, not shown
[2] = tested on: nonspecific protease activity in rabbit reticulocyte lysate; assay: Nonspecific protease activity of the reticulocyte lysate; format: biochemical; settings: 2 mM PMSF, supernatant of preHSP21 processing reaction, 1 h at 24°C
Outline: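 To check lysate protease, [35S]methionine-labeled preHSP21 from reticulocyte lysate is processed 30 min at 24°C by bead-immobilized SPP. The supernatant holding the transit peptide subfragment is removed and incubated 1 h at 24°C, without inhibitor or with 2 mM PMSF. Remaining subfragment is read out.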

[3] = biological target: T1, stromal processing peptidase (SPP) (Pisum sativum, UniProt Q40983); settings: 10 mM NEM in binding assay; data not shown
T1 sequence (Q40983 143-1257): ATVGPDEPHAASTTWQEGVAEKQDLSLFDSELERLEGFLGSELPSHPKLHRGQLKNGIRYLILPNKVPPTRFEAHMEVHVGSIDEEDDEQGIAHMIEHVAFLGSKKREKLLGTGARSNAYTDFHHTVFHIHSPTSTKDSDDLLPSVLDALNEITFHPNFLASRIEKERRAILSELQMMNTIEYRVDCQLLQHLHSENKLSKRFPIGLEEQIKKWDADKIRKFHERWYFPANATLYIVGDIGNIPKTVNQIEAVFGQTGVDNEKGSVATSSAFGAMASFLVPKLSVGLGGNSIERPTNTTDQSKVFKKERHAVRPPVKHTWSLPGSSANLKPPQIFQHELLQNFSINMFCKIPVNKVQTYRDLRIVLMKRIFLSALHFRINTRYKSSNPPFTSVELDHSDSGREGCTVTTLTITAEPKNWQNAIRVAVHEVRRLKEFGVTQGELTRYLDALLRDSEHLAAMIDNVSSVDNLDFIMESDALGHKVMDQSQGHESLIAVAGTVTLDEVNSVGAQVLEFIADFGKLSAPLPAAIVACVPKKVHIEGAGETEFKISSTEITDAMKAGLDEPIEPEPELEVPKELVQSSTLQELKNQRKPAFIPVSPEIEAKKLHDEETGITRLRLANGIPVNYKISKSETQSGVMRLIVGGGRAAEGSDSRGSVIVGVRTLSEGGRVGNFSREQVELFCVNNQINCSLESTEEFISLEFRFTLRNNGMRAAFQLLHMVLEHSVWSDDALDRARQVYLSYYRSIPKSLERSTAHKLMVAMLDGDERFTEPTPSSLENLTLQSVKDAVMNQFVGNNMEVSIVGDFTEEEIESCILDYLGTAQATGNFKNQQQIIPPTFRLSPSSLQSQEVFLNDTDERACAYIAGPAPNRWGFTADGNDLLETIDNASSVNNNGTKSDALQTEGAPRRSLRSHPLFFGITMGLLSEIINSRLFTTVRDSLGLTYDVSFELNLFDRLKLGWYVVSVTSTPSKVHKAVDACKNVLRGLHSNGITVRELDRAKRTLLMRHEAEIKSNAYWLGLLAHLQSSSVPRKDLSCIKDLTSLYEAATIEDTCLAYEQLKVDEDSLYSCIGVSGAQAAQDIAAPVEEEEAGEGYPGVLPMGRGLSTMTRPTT
Outline: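 Recombinant biotin-tagged SPP from E. coli extract is captured on streptavidin magnetic beads. It is incubated 5 min at 24°C in 25 mM Hepes-KOH pH 7.5 with dialyzed [35S]methionine-labeled FD transit peptide or subfragment. Beads are washed twice in buffer, then eluted once with NaCl (0–1,000 mM), and the remaining material is released by boiling. Tricine SDS-PAGE, autoradiography and PhosphorImager quantification follow.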

[4] = biological target: T1, stromal processing peptidase (SPP); assay: Processing and transit peptide trimming by recombinant SPP; format: biochemical; settings: not shown
Outline: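 Time courses use reticulocyte-translated [35S]methionine precursors with biotin-tagged recombinant SPP (IPTG-induced E. coli, 30°C) bound to streptavidin magnetic beads. Reactions run in 25 mM Hepes-KOH pH 7.5, 2 mM PMSF, at 24°C, and are stopped by boiling in loading buffer. For preFD and preHSP21, 5 mM 1,10-phenanthroline is added at 2 or 5 min. Products are resolved by tricine SDS-PAGE and autoradiography.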

[5] = biological target: SPP in chloroplast extract (Pisum sativum, UniProt Q40983); assay: Conversion of transit peptide to subfragment in chloroplast extract; format: biochemical
SPP in chloroplast extract, sequence (Q40983 143-1257): as above
Outline: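 [35S]methionine-labeled FD transit peptide is made by 3 min cleavage of preFD on immobilized SPP, then frozen, cleared and dialyzed. It is incubated with chloroplast extract (1:1) in 25 mM Hepes-KOH pH 7.5 at 24°C for 30 min with 1,10-phenanthroline at 0.1–10 mM. Percent substrate remaining is quantified by tricine SDS-PAGE.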

Structure (SMILES): CC(C)CC(=O)N[C@H](C(=O)N[C@H](C(=O)N[C@@H](CC(C)C)[C@@H](O)CC(=O)N[C@@H](C)C(=O)N[C@@H](CC(C)C)[C@@H](O)CC(=O)O)C(C)C)C(C)C [pepstatin] (Isovaleryl-VV[Sta]A[Sta]-OH)
- effect on subfragment degradation in chloroplast extract ([1]; 100 μM inhibitor): None of these inhibitors significantly decreased

Structure (SMILES): O=S(=O)(F)Cc1ccccc1 [PMSF]
- effect on subfragment degradation in chloroplast extract ([1]; 10 mM inhibitor): None of these inhibitors significantly decreased
- HSP21 transit peptide subfragment remaining [2]: ~90%

Structure (SMILES): CCN1C(=O)C=CC1=O [NEM, N-ethylmaleimide]
- effect on interaction between SPP and FD transit peptide [3]: disrupted the interaction
- effect on subfragment degradation in chloroplast extract ([1]; 10 mM inhibitor): None of these inhibitors significantly decreased
- effect on SPP cleavage of precursors [4]: inhibited

Structure (SMILES): c1cnc2c(c1)ccc1cccnc12 [1,10-phenanthroline]
- FD transit peptide subfragment remaining after 30 min in chloroplast extract ([1]; 1 mM 1,10-phenanthroline, 24°C): 86%
- effect on degradation of the subfragment in chloroplast extract ([1]; 5 mM 1,10-phenanthroline, 30 min): inhibited
- degradation of FD transit peptide subfragment in chloroplast extract ([1]; 10 mM 1,10-phenanthroline, 30 min, 24°C): no degradation
- FD transit peptide left after 30 min in chloroplast extract ([5]; 1 mM 1,10-phenanthroline, 24°C): 16%
- FD transit peptide remaining after 30 min in chloroplast extract ([5]; 10 mM 1,10-phenanthroline, 24°C): 80%
- sensitivity of SPP relative to the degradation activity ([5]; SPP less sensitive than degradation activity): about tenfold

Structure (SMILES): CC(C)C[C@H](NC(=O)[C@H]1O[C@@H]1C(=O)O)C(=O)NCCCCN=C(N)N [E64]
- effect on subfragment degradation in chloroplast extract ([1]; 100 μM inhibitor): None of these inhibitors significantly decreased
